Values after ≈ are worked out from the molar mass of the structure shown.

These results are taken from ChEMBL document CHEMBL2086304, “Synthesis and in vitro antimycobacterial and isocitrate lyase inhibition properties of novel 2-methoxy-2'-hydroxybenzanilides, their thioxo analogues and benzoxazoles” (Eur J Med Chem, 2012).

The test system of assay [1] is Mycobacterium tuberculosis. Briefly: Antimycobacterial activity against Mycobacterium tuberculosis 331/88 after 14 days by micromethod. It counts as functional. Particulars: 331/88, 336 h. The method, boiled down: (§1)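 Inocula: M. tuberculosis My 331/88 at 10^-3 dilution, M. avium My 330/88 at 10^-5, M. kansasii My 235/80 and clinical isolate 6509/96 at 10^-4. Compounds added in DMSO at 1000 down to 0.5 (twofold series). Read at 14 and 21 days, plus 7 days for M. kansasii. MIC taken as lowest concentration inhibiting growth.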

The test system of assay [2] is Mycobacterium tuberculosis. Description: Antimycobacterial activity against Mycobacterium tuberculosis 331/88 after 21 days by micromethod. It counts as functional. Particulars: 331/88, 504 h. The method, boiled down: as §1
Assay [3] has as its system Mycobacterium avium. Description: Antimycobacterial activity against isoniazid resistance Mycobacterium avium 330/88 after 14 days by micromethod. It counts as functional. Particulars: 330/88, 336 h. The method, boiled down:
as §1

Assay [4] relates to Mycobacterium avium. Description: Antimycobacterial activity against isoniazid resistance Mycobacterium avium 330/88 after 21 days by micromethod. In kind it is functional. Particulars: 330/88, 504 h. The method, boiled down: as §1
Assay [5] has as its system Mycobacterium kansasii. Description: Antimycobacterial activity against Mycobacterium kansasii 6509/96 clinical isolate after 7 days by micromethod. In kind it is functional. Particulars: 6509/96, 168 h. The method, boiled down:
as §1

For assay [6], the system named is Mycobacterium kansasii. Description: Antimycobacterial activity against isoniazid resistance Mycobacterium kansasii 225/80 after 7 days by micromethod. Particulars: 225/80, 168 h. It counts as functional.
The subject of assay [7] is Mycobacterium kansasii. Description: Antimycobacterial activity against isoniazid resistance Mycobacterium kansasii 225/80 after 14 days by micromethod. Particulars: 225/80, 336 h. It counts as functional.
Assay [8] has as its system Mycobacterium kansasii. Description: Antimycobacterial activity against isoniazid resistance Mycobacterium kansasii 225/80 after 21 days by micromethod. Particulars: 225/80, 504 h. It counts as functional.
Assay [9] has as its system Mycobacterium kansasii. Briefly: Antimycobacterial activity against Mycobacterium kansasii 6509/96 clinical isolate after 14 days by micromethod. Particulars: 6509/96, 336 h. It counts as functional. The method in brief:
as §1

For assay [10], the system named is Mycobacterium kansasii. Briefly: Antimycobacterial activity against Mycobacterium kansasii 6509/96 clinical isolate after 21 days by micromethod. It counts as functional. Particulars: 6509/96, 504 h. The method, boiled down:
as §1

Assay [11] deals with T1, Isocitrate lyase (Mycobacterium tuberculosis) (UniProt P9WKK7).
T1 sequence (whole entry): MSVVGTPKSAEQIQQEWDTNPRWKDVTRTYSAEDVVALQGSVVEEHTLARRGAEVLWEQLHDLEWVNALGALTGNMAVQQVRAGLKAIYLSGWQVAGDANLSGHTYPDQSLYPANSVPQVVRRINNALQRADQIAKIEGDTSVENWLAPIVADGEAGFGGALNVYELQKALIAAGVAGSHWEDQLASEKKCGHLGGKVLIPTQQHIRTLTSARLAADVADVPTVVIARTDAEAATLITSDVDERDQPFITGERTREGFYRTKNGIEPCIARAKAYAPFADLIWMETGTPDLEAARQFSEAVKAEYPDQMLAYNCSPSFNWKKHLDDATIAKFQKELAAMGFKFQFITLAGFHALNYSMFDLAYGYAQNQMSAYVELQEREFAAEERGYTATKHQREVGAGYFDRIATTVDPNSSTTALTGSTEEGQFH
Briefly: Inhibition of Mycobacterium tuberculosis H37Rv isocitrate lyase expressed in Escherichia coli HB101 at 10 umol/L. The method in brief:
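Isocitrate lyase assayed per Dixon–Kornberg in 96-well format. Buffer: 50 mmol/L KH2PO4, 4 mmol/L MgCl2, 4 mmol/L phenylhydrazine, 12 mmol/L cysteine, pH 7.0. Glyoxylate phenylhydrazone read at 324 nm. Compounds added in DMSO, with DMSO-alone inhibition subtracted.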

Assay [12] relates to HepG2. Description: Cytotoxicity against human HepG2 cells after 24 hrs by CellTiter-96 cell viability assay. It counts as functional, cell-based. Particulars: HepG2, 24 h. The method, boiled down:
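Hep G2 human hepatic cells (passage 12), 10,000 per well, grown 24 h at 37 °C, 5% CO2 in MEM with 1% glutamine, 10% FBS and 1% nonessential amino acids. Compounds in DMSO at eight increasing concentrations, quadruplicate, 24 h at 37 °C. Kit reagent added, 1.5 h at 37 °C, absorbance 490 nm. IC50 is the concentration reducing viability to 50% of control.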

Assay [13] is described as follows: Selectivity index, ratio of IC50 for human HepG2 cells to MIC for Mycobacterium tuberculosis 331/88 after 14 days. It counts as functional. The method in brief:
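Cytotoxicity in Hep G2 cells (passage 12), 10,000 cells/well, in MEM with 10% FBS, 1% glutamine and 1% nonessential amino acids. Cells preincubated 24 h, 37 °C, 5% CO2. Compounds in DMSO at eight concentrations in quadruplicate, 24 h. MTS-type reagent added for 1.5 h, A490 read, IC50 taken at 50% viability. SI = this IC50 over the 14-day M. tuberculosis MIC.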

Usually MIC stands for the lowest concentration found to suppress growth. Read a high MIC as weaker potency. The term inhibition denotes how much of the control response was suppressed. A higher inhibition goes with strong suppression. The IC50 is the concentration at which inhibition is half-maximal. Low readings indicate greater potency in that assay, high ones weaker potency in that assay. With `COc1cc(Cl)ccc1C(=S)Nc1cc(Br)ccc1O`, the MIC in [1] was determined as 32 µM (≈ 11.9 µg/mL); in assay [2], 32 µM (≈ 11.9 µg/mL); in assay [3] it was 32 µM (≈ 11.9 µg/mL); in [4], 62.5 µM (≈ 23.3 µg/mL); in assay [5], 32 µM (≈ 11.9 µg/mL); in assay [6], 16 µM (≈ 5.96 µg/mL). For the same molecule, the MIC in assay [7] was found to be 32 µM (≈ 11.9 µg/mL); in [8] it was 62.5 µM (≈ 23.3 µg/mL); in assay [9] it was 32 µM (≈ 11.9 µg/mL); in assay [10], 62.5 µM (≈ 23.3 µg/mL). The same molecule registered an inhibition in assay [11] of 0%. Further, the IC50 in [12] worked out at 6.53 µM. For the same molecule, the “Selectivity Index” value in assay [13] was 0.2.

Turning to `COc1ccc(Cl)cc1C(=S)Nc1ccc(Cl)cc1O`, the MIC in [1] stood at 16 µM (≈ 5.25 µg/mL); in [2], 32 µM (≈ 10.5 µg/mL); in [3], 32 µM (≈ 10.5 µg/mL); in assay [4], 62.5 µM (≈ 20.5 µg/mL); in assay [5] it was 32 µM (≈ 10.5 µg/mL); in assay [6], 16 µM (≈ 5.25 µg/mL). In addition, the MIC in [7] was found to be 32 µM (≈ 10.5 µg/mL); in assay [8], 62.5 µM (≈ 20.5 µg/mL); in assay [9] it was 32 µM (≈ 10.5 µg/mL); in assay [10] it was 32 µM (≈ 10.5 µg/mL). In assay [11], the inhibition stood at 0%. Further, the IC50 in assay [12] stood at 4.45 µM. In addition, the “Selectivity Index” value in assay [13] was found to be 0.28.

`COc1cc(Cl)ccc1C(=O)Nc1cc(Br)ccc1O`: the MIC in [1] amounted to 125 µM (≈ 44.6 µg/mL); in assay [2] it was 125 µM (≈ 44.6 µg/mL); in assay [3] it was 62.5 µM (≈ 22.3 µg/mL); in assay [4], 62.5 µM (≈ 22.3 µg/mL); in assay [5], 62.5 µM (≈ 22.3 µg/mL); in [6] it was 62.5 µM (≈ 22.3 µg/mL). Moreover, the MIC in [7], in assay [8], in assay [9] and in assay [10] was 62.5 µM (≈ 22.3 µg/mL) in each case. This molecule showed an inhibition in assay [11] of 0%. This molecule showed an IC50 in [12] of 5.63 µM. The “Selectivity Index” value in assay [13] was determined as 0.05.

Regarding `COc1ccc(Cl)cc1C(=O)Nc1cc(Cl)c(Cl)cc1O`, the MIC in assay [1], in [2], in assay [3], in assay [4], in assay [5] and in assay [6] was 125 µM (≈ 43.3 µg/mL) each time. Besides, the MIC in [7], in [8], in assay [9] and in assay [10] was 125 µM (≈ 43.3 µg/mL) throughout. This molecule also came in with an inhibition in assay [11] of 7%. This molecule returned an IC50 in [12] of 2.98 µM. For the same molecule, the “Selectivity Index” value in assay [13] came out at 0.02.

As for `COc1cc(Cl)ccc1C(=S)Nc1cc(Cl)ccc1O`, the MIC came to 62.5 µM (≈ 20.5 µg/mL) in [1]; 62.5 µM (≈ 20.5 µg/mL) in [2]; 32 µM (≈ 10.5 µg/mL) in assay [3]; 32 µM (≈ 10.5 µg/mL) in assay [4]; 32 µM (≈ 10.5 µg/mL) in assay [5]; 16 µM (≈ 5.25 µg/mL) in assay [6]. Moreover, the MIC in assay [7] was found to be 62.5 µM (≈ 20.5 µg/mL); in assay [8], 125 µM (≈ 41 µg/mL); in assay [9] it was 62.5 µM (≈ 20.5 µg/mL); in [10], 125 µM (≈ 41 µg/mL). The molecule further came in with an inhibition in assay [11] of 9%. Also, the IC50 in [12] was found to be 8.49 µM. Moreover, the “Selectivity Index” value in assay [13] stood at 0.14.

`COc1ccc(Cl)cc1C(=S)Nc1cc(Cl)ccc1O`: the MIC in assay [1] amounted to 16 µM (≈ 5.25 µg/mL); in assay [2], 32 µM (≈ 10.5 µg/mL); in assay [3], 32 µM (≈ 10.5 µg/mL); in assay [4], 32 µM (≈ 10.5 µg/mL); in assay [5], 16 µM (≈ 5.25 µg/mL); in [6] it was 8 µM (≈ 2.63 µg/mL). Moreover, the MIC in assay [7] is 8 µM (≈ 2.63 µg/mL); in [8], 16 µM (≈ 5.25 µg/mL); in [9] it was 32 µM (≈ 10.5 µg/mL); in [10], 32 µM (≈ 10.5 µg/mL). The inhibition in assay [11] turned out to be 0%. The same molecule returned an IC50 in assay [12] of 8.6 µM. Moreover, in [13], the “Selectivity Index” value was 0.54.

On to `COc1cc(Cl)ccc1C(=S)Nc1cc(Cl)c(Cl)cc1O`, for which the MIC came to 32 µM (≈ 11.6 µg/mL) in assay [1]; 32 µM (≈ 11.6 µg/mL) in assay [2]; 62.5 µM (≈ 22.7 µg/mL) in assay [3]; 62.5 µM (≈ 22.7 µg/mL) in assay [4]; 16 µM (≈ 5.8 µg/mL) in assay [5]; 16 µM (≈ 5.8 µg/mL) in [6]. Further, the MIC in assay [7] stood at 32 µM (≈ 11.6 µg/mL); in [8], 62.5 µM (≈ 22.7 µg/mL); in assay [9] it was 32 µM (≈ 11.6 µg/mL); in assay [10], 62.5 µM (≈ 22.7 µg/mL). The inhibition in assay [11] was determined as 0%. Also, the IC50 in assay [12] was determined as 3.16 µM. In addition, in [13], the “Selectivity Index” value stood at 0.1.
